Source: ChEMBL document CHEMBL1955837 (J Med Chem, 2012)
Calls of active or inactive are those of the source. No cut-off for these calls is given here.

Legend:
Homo sapiens = species: Homo sapiens; experiment: Selectivity ratio of IC50 for human recombinant eNOS to IC50 for human recombinant nNOS
[1] = target: Nitric oxide sythases; iNOS & nNOS (Homo sapiens) (UniProt P29475+P35228); experiment: Selectivity ratio of IC50 for human recombinant iNOS to IC50 for human recombinant nNOS
Nitric oxide synthase 3 [2] = target: T1, Nitric oxide synthase 3 (Homo sapiens, UniProt P29474); experiment: Inhibition of human recombinant eNOS expressed in baculovirus infected insect Sf9 cells assessed as conversion of [3H]L-arginine to [3H]L-citrulline incubated for 15 mins prior to substrate addition measured after 45 mins by liquid scintillation counting
T1 sequence (P29474 whole entry): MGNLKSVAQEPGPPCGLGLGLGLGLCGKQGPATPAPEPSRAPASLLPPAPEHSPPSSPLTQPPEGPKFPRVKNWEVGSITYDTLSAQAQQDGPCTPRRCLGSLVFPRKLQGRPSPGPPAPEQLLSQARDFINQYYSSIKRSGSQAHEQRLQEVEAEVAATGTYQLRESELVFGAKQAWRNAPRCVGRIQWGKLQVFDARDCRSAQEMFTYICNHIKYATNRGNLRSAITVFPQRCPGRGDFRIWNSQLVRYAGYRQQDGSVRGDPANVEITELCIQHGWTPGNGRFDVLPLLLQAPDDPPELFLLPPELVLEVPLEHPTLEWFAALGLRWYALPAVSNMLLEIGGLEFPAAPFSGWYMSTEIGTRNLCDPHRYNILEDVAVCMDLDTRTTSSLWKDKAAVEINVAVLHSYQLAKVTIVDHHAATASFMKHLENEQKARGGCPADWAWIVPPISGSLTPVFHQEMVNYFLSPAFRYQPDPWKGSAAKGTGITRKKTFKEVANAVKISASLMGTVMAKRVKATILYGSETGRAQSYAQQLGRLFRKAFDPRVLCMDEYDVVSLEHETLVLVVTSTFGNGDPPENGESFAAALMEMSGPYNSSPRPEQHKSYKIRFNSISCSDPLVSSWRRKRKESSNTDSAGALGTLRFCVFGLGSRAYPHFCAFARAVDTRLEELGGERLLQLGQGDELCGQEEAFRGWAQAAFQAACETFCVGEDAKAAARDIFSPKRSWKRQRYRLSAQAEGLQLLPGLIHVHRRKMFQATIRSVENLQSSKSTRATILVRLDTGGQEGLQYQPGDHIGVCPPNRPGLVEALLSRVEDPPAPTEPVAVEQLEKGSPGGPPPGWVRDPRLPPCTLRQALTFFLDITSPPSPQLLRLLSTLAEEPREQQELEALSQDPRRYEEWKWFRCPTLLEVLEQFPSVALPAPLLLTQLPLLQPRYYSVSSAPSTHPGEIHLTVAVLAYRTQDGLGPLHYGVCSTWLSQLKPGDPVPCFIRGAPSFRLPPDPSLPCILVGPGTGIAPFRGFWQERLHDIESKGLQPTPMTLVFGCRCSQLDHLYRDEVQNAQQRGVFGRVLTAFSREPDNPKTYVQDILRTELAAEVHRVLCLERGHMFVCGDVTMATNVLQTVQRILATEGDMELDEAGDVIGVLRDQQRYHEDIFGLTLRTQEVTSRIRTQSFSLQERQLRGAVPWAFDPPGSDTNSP

[3] = target: Nitric oxide synthase, inducible (Homo sapiens, UniProt P35228); experiment: Inhibition of human recombinant iNOS expressed in baculovirus infected insect Sf9 cells assessed as conversion of [3H]L-arginine to [3H]L-citrulline incubated for 15 mins prior to substrate addition measured after 45 mins by liquid scintillation counting
Nitric oxide synthase, inducible (Homo sapiens, UniProt P35228), sequence (P35228 whole entry): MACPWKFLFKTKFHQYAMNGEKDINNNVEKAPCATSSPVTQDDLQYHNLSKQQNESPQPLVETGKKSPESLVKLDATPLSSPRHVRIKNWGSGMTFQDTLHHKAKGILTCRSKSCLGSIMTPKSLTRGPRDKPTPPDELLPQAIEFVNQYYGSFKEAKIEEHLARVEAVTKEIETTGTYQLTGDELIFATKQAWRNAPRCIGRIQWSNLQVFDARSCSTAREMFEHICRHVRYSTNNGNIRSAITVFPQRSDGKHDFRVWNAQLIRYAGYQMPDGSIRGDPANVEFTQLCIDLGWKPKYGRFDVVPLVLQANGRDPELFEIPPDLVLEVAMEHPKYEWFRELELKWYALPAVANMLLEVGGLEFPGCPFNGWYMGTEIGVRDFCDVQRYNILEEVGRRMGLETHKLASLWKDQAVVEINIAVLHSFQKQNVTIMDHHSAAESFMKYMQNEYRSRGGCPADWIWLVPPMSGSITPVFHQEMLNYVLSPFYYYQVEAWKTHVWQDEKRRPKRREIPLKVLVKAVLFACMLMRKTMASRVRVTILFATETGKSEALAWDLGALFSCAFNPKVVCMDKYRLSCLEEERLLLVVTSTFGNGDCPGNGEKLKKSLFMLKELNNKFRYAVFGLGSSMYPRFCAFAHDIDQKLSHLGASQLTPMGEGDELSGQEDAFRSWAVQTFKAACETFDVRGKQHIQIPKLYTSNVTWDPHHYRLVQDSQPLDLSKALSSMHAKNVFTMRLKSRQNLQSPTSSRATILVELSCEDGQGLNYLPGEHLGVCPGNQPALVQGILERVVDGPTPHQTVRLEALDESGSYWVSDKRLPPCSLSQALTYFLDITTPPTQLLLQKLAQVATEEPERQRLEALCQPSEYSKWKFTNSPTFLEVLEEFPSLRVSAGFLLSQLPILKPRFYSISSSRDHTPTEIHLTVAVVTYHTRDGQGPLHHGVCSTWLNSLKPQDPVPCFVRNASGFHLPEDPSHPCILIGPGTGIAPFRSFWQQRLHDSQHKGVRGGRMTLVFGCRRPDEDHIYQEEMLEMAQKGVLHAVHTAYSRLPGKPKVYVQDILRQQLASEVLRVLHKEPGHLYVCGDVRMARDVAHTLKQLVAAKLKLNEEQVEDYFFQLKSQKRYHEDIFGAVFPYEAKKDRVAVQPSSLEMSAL

Nitric oxide synthase 1 [4] = target: Nitric oxide synthase 1 (Homo sapiens, UniProt P29475); experiment: Inhibition of human recombinant nNOS expressed in baculovirus infected insect Sf9 cells assessed as conversion of [3H]L-arginine to [3H]L-citrulline incubated for 15 mins prior to substrate addition measured after 45 mins by liquid scintillation counting
Nitric oxide synthase 1 (Homo sapiens, UniProt P29475), sequence (P29475 whole entry): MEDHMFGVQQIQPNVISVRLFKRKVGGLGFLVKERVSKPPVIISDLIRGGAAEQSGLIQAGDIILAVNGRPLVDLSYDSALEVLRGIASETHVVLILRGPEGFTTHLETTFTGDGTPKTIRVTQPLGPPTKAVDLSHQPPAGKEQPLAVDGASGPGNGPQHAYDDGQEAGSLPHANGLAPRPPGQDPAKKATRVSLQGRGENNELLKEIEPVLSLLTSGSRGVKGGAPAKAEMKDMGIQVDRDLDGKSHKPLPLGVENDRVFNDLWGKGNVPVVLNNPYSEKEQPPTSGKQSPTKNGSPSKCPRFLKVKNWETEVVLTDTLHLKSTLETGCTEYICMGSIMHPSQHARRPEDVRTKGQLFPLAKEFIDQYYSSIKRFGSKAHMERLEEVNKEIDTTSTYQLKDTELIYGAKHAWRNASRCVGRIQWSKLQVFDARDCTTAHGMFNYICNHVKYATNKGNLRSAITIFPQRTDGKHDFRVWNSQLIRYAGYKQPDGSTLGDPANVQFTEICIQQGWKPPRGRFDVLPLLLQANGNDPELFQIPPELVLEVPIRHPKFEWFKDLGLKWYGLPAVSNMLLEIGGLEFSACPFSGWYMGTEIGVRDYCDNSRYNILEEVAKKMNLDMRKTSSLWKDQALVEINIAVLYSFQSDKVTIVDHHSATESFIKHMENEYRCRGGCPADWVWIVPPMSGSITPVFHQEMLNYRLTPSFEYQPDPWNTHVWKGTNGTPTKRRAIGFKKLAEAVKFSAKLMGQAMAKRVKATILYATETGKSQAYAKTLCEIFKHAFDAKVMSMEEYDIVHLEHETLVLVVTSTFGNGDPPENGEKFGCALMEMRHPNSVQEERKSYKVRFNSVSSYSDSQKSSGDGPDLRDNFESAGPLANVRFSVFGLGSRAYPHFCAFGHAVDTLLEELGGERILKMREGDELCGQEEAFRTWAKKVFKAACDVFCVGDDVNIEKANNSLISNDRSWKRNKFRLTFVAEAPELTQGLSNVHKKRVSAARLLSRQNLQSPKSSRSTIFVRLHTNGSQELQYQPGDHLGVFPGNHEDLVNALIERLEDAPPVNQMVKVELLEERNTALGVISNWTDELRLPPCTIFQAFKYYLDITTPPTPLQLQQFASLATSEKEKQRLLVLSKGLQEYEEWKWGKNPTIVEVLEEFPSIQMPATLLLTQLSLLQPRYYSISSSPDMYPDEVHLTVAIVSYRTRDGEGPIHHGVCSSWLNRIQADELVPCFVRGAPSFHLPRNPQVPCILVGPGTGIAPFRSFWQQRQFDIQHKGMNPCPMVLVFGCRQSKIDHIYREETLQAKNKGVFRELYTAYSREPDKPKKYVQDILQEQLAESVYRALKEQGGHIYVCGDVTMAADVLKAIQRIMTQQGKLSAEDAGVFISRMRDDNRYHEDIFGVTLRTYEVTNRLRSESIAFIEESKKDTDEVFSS

[5] = target: Nitric oxide synthase, inducible (Rattus norvegicus, UniProt Q06518); experiment: Inhibition of rat recombinant iNOS expressed in baculovirus infected insect Sf9 cells assessed as conversion of [3H]L-arginine to [3H]L-citrulline incubated for 15 mins prior to substrate addition measured after 45 mins by liquid scintillation counting
[6] = target: Mu-type opioid receptor (Homo sapiens) (UniProt P35372); experiment: Displacement of [3H]DAMGO from human recombinant mu opioid receptor expressed in HEK 293 cells at 10 uM after 120 mins; type: cell-based; settings: HEK293
Mu-type opioid receptor (Homo sapiens), sequence (P35372 whole entry): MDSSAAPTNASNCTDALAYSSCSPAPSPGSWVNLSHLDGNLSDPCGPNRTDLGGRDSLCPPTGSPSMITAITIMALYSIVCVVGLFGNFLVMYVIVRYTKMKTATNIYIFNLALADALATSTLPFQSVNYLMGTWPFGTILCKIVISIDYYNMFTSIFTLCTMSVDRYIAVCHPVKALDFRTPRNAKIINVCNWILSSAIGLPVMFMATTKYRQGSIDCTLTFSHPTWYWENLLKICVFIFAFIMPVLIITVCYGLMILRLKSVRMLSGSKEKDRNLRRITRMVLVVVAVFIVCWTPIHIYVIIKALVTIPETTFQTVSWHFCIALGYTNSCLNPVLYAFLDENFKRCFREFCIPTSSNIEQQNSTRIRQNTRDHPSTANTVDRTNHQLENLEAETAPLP
Outline: (§1)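 Single-concentration (10 μM) radioligand binding screen. Specific binding = total minus nonspecific binding, with nonspecific binding taken in excess unlabeled ligand. Results were given as percent inhibition of control specific binding.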

[7] = target: Muscarinic acetylcholine receptor M5 (Homo sapiens) (UniProt P08912); experiment: Displacement of [3H]4-DAMP from human recombinant muscarinic M5 receptor expressed in CHO cells at 10 uM after 60 mins; type: cell-based; outline: as §1
[8] = target: T2, Sodium-dependent noradrenaline transporter (Homo sapiens, UniProt P23975); experiment: Displacement of [3H]nisoxetine from human recombinant norepinephrine transporter expressed in CHO cells at 10 uM after 120 mins; type: cell-based; outline: as §1
T2 sequence (P23975 whole entry): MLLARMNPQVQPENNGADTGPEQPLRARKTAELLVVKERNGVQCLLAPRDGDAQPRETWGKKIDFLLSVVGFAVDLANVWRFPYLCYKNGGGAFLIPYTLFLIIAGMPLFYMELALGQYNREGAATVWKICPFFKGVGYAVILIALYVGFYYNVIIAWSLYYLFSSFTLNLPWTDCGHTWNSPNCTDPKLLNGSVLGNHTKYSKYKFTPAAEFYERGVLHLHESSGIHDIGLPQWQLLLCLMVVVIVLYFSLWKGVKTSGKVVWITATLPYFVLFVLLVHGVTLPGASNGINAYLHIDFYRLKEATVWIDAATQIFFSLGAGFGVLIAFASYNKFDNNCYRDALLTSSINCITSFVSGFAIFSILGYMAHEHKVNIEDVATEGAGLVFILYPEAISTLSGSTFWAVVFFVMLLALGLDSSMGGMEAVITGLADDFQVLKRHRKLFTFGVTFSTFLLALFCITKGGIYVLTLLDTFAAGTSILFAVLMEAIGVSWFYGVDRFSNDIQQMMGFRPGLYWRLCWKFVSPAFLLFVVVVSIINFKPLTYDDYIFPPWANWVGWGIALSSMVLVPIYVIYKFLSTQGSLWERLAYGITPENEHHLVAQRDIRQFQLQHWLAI

Nitric oxide synthase 1 [9] = target: Nitric oxide synthase 1 (Rattus norvegicus, UniProt P29476); experiment: Inhibition of rat recombinant nNOS expressed in baculovirus infected insect Sf9 cells assessed as conversion of [3H]L-arginine to [3H]L-citrulline incubated for 15 mins prior to substrate addition measured after 45 mins by liquid scintillation counting
Rattus norvegicus [10] = species: Rattus norvegicus; experiment: Displacement of [3H]DTG from rat cerebral cortex sigma receptor at 10 uM after 120 mins; type: tissue-based; outline: as §1
Rattus norvegicus [11] = experiment: Analgesic activity in rat Chung model of neuropathic pain assessed as partial reversal of thermal hyperalgesia at 30 mg/kg, ip; type: functional, organism-based; set-up: dose 30 mg/kg
Outline: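 Rats anesthetized with halothane; L5 and L6 spinal nerves exposed, isolated and tightly ligated with 4-0 silk suture distal to the DRG. After surgical recovery, hyperalgesia was read as paw withdrawal latency to radiant heat applied to the paw after intraperitoneal dosing.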

[12] = target: Muscarinic acetylcholine receptor M2 (Homo sapiens) (UniProt P08172); experiment: Displacement of [3H]AF-DX 384 from human recombinant muscarinic M2 receptor expressed in CHO cells at 10 uM after 60 mins; type: cell-based; outline: as §1
[13] = target: Muscarinic acetylcholine receptor M3 (Homo sapiens) (UniProt P20309); experiment: Displacement of [3H]4-DAMP from human recombinant muscarinic M3 receptor expressed in CHO cells at 10 uM after 60 mins; type: cell-based; outline: as §1
[14] = target: Muscarinic acetylcholine receptor M1 (Homo sapiens) (UniProt P11229); experiment: Displacement of [3H]pirenzepine from human recombinant muscarinic M1 receptor expressed in CHO cells at 10 uM after 60 mins; type: cell-based; outline: as §1
[15] = target: 5-hydroxytryptamine receptor 1B (Rattus norvegicus) (UniProt P28564); experiment: Displacement of [125I]CYP from rat cerebral cortex 5HT1B receptor at 10 uM after 120 mins in the presence of (-)propranolol; type: tissue-based; outline: as §1
Rattus norvegicus [16] = experiment: Analgesic activity in rat Chung model of neuropathic pain assessed as partial reversal of thermal hyperalgesia at 30 mg/kg, ip measured after 30 mins; settings: route intraperitoneal
[17] = target: Adrenergic receptor alpha-2 (Rattus norvegicus) (UniProt P22086+P19328+P22909); experiment: Displacement of [3H]RX 821002 from rat cerebral cortex alpha2 adrenergic receptor at 10 uM after 60 mins; type: tissue-based; outline: as §1
[18] = target: T2, Sodium-dependent noradrenaline transporter; experiment: Displacement of [3H]nisoxetine from human recombinant norepinephrine transporter expressed in CHO cells after 120 mins; type: cell-based
[19] = target: 5-hydroxytryptamine receptor 5A (Homo sapiens) (UniProt P47898); experiment: Displacement of [3H]LSD from human recombinant 5-HT5a receptor expressed in HEK293 cells at 10 uM after 120 mins; type: cell-based; outline: as §1
[20] = Cardiotoxicity in human arteries assessed as inhibition of acetylcholine-mediated vasorelaxation at 100 uM pretreated with U46619 prior to Ach challenge measured after 50 mins; type: toxicity, tissue-based, Artery
Outline: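 Human resistance artery rings (~2 mm) were wire-mounted in a myograph in Krebs-bicarbonate PSS gassed with 95% O2/5% CO2 at 37 °C, and isometric tension was recorded. After ≥30 min equilibration, rings received three KPSS (62.5 mM) challenges. Endothelial integrity was checked with U46619 (1 × 10⁻⁷ M) then ACh. Compound was added for 50 min without L-arginine, then rings were submaximally precontracted with U46619 before cumulative ACh (1 × 10⁻¹⁰ to 1 × 10⁻⁵ M).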

[21] = Cardiotoxicity in human arteries assessed as inhibition of acetylcholine-mediated vasorelaxation at 100 uM pretreated with U46619 prior to Ach challenge measured after 50 mins in presence of L-arginine; type: toxicity, tissue-based, Artery
[22] = target: Kappa-type opioid receptor (Rattus norvegicus) (UniProt P34975); experiment: Displacement of [3H]U 69593 from rat recombinant kappa opioid receptor expressed in CHO cells at 10 uM after 60 mins; type: cell-based; outline: as §1
[23] = target: Muscarinic acetylcholine receptor M4 (Homo sapiens) (UniProt P08173); experiment: Displacement of [3H]4-DAMP from human recombinant muscarinic M4 receptor expressed in CHO cells at 10 uM after 60 mins; type: cell-based; outline: as §1
Nitric oxide synthase 3 [24] = target: Nitric oxide synthase 3 (Rattus norvegicus, UniProt Q62600); experiment: Inhibition of rat recombinant eNOS expressed in baculovirus infected insect Sf9 cells assessed as conversion of [3H]L-arginine to [3H]L-citrulline incubated for 15 mins prior to substrate addition measured after 45 mins by liquid scintillation counting
[25] = target: Voltage-gated inwardly rectifying potassium channel KCNH2 (Homo sapiens, UniProt Q12809); experiment: Inhibition of human Erg expressed in HEK293 cells by patch clamp assay
Voltage-gated inwardly rectifying potassium channel KCNH2, sequence (Q12809 whole entry): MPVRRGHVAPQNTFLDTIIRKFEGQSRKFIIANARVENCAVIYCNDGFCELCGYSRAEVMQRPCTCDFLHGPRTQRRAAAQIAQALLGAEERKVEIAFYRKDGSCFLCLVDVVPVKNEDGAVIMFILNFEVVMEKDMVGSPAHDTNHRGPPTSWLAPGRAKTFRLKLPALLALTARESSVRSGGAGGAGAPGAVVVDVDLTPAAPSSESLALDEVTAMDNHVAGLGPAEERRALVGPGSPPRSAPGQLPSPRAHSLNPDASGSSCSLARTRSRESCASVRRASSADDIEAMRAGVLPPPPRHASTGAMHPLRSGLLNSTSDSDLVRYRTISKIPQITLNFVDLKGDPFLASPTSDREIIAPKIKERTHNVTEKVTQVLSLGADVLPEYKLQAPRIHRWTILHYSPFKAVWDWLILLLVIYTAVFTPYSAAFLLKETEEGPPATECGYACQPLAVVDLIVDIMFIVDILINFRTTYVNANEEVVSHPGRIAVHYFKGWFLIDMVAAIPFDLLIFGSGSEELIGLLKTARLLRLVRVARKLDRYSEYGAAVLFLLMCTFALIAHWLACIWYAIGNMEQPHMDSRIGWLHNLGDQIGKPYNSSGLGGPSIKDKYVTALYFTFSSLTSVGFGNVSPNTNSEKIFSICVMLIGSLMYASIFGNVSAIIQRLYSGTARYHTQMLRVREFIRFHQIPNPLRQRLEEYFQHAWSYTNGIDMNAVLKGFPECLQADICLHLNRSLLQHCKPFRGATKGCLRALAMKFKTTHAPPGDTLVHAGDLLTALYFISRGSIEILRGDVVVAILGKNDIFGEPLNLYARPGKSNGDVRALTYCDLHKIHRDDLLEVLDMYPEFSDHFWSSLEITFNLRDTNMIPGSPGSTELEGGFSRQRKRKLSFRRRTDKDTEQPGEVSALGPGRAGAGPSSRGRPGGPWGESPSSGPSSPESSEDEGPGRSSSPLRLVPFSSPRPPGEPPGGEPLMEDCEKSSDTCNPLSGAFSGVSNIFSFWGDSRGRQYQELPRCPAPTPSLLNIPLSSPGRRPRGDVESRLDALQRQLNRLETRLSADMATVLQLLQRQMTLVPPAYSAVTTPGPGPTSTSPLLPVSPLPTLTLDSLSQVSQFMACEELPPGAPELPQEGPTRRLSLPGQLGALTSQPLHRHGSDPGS

Nitric oxide sythases; iNOS & nNOS (Homo sapiens), sequence (P29475 whole entry, looked up): as the sequence (P29475 whole entry) above
Nitric oxide sythases; iNOS & nNOS (Homo sapiens), sequence (P35228 whole entry, looked up): as the sequence (P35228 whole entry) above

Ratio IC50 (Homo sapiens)	Ratio IC50 [1]	IC50 (Nitric oxide synthase 3 [2])	IC50 [3]	IC50 (Nitric oxide synthase 1 [4])	Structure (SMILES)	also measured
183	4	–	–	–	N=C(Nc1ccc2c(c1)N(C1CCNCC1)CC2)c1cccs1	–
–	–	84.8 µM	> 100 µM	3.26 µM	NC(=Nc1ccc2c(c1)N(C1CCOCC1)CC2)c1cccs1	–
38	154	220 µM	897 µM	5.82 µM	CN[C@H]1CC[C@@H](N2CCc3cc(F)c(NC(=N)c4cccs4)cc32)CC1	–
48	49	–	–	–	N=C(Nc1ccc2c(c1)N(CCNCCO)CC2)c1cccs1	–
–	–	7.12 µM	6.79 µM	0.11 µM	NC(=Nc1ccc2c(c1)N(CCN1CC[C@@H](O)C1)CC2)c1cccs1	–
–	–	99 µM	2.39 µM	0.54 µM	NC(=Nc1ccc2c(c1)N(C1CCNCC1)CC2)c1cccs1	–
40	50	7.17 µM	8.94 µM	0.18 µM	N=C(Nc1ccc2c(c1)N(C1CCNC1)CC2)c1cccs1 (racemic)	–
13	26	243 µM	481 µM	18.8 µM	N=C(Nc1cc2c(cc1F)CCN2C1CCNCC1)c1cccs1	–
–	–	195 µM	83 µM	0.37 µM	CN[C@H]1CC[C@@H](N2CCc3ccc(NC(=N)c4cccs4)cc32)CC1	IC50 [5]: 2.34 µM; inhibition [6]: 52%; inhibition [7]: 90%; inhibition [8]: 86%; IC50 (Nitric oxide synthase 1 [9]): 1.93 µM; inhibition (Rattus norvegicus [10]): 72%; Activity (Rattus norvegicus [11]): Active; inhibition [12]: 80%; inhibition [13]: 85%; inhibition [14]: 80%; inhibition [15]: 60%; MPE (Rattus norvegicus [16]): 66%; inhibition [17]: 58%; IC50 [18]: 4.4 µM; inhibition [19]: 59%; Activity [20]: Not Active; Activity [21]: Not Active; inhibition [22]: 69%; inhibition [23]: 95%; IC50 (Nitric oxide synthase 3 [24]): 4.16 µM
–	–	21.5 µM	1.12 µM	2.07 µM	NC(=Nc1ccc2c(c1)N(C1CCSCC1)CC2)c1cccs1	–
–	–	3.36 µM	3.41 µM	0.07 µM	NC(=Nc1ccc2c(c1)N(CCNCCO)CC2)c1cccs1	–
–	–	237 µM	189 µM	2.12 µM	CN[C@H]1CC[C@H](N2CCc3ccc(NC(=N)c4cccs4)cc32)CC1	–
–	–	–	–	–	CN1CCC[C@H]1CCN1CCCc2cc(NC(=N)c3cccs3)ccc21	IC50 [25]: 4.7 µM; Activity [20]: Active; Activity [21]: Active
10	0.5	–	–	–	N=C(Nc1ccc2c(c1)N(C1CCSCC1)CC2)c1cccs1	–
71	62	–	–	–	N=C(Nc1ccc2c(c1)N(CCN1CC[C@@H](O)C1)CC2)c1cccs1	–
–	–	109 µM	> 100 µM	4.07 µM	NC(=Nc1ccc2c(c1)N(C1CCCCC1)CC2)c1cccs1	–
27	–	–	–	–	N=C(Nc1ccc2c(c1)N(C1CCCCC1)CC2)c1cccs1	–
41	91	231 µM	522 µM	5.75 µM	CN[C@H]1CC[C@H](N2CCc3cc(F)c(NC(=N)c4cccs4)cc32)CC1	–
26	–	–	–	–	N=C(Nc1ccc2c(c1)N(C1CCOCC1)CC2)c1cccs1	–
